From ChEMBL document CHEMBL3352416, “Discovery of carbohybrid-based 2-aminopyrimidine analogues as a new class of rapid-acting antimalarial agents using image-based cytological profiling assay” (J Med Chem, 2014)
The source made the active and inactive calls. No cut-off for these calls is given here.

Legend:
[1] = tested on: Plasmodium falciparum; assay: Antimalarial activity against Plasmodium falciparum K1 by automated image mining based cytological profiling assay; assay type: functional, organism-based
How it was run: (§1)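 Parasite cultures in 384-well format, read by automated imaging. Infected erythrocytes detected by DAPI nuclear staining against WGA-AlexaFluor 488 host-cell stain, and viability by Mitotracker Red CMXRos. Total culture parasitaemia quantified. EC50 given as mean±SD of two independent experiments, each in duplicate.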

[2] = tested on: Plasmodium falciparum; assay: Antimalarial activity against tightly synchronized Plasmodium falciparum K1 assessed as parasite stage accumulation index at trophozoites stages at 10 uM treated at 18 hrs post-invasion for continuous duration of 36 hrs by automated image mining based cytological profiling assay; assay type: functional
How it was run: (§2)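 Tightly synchronized cultures exposed to 10 µM final from 6 hpi (early ring), 18 hpi (late ring) or 30 hpi (mid-trophozoite) for a continuous 36 h. Erythrocytes stained with WGA-AlexaFluor 488, parasite nuclei with DAPI, functional mitochondria with Mitotracker Red CMXRos. Stages (early rings, late rings, trophozoites, schizonts) classified by nuclear spot number and size. Viable parasitaemia and stage accumulation index obtained by automated image analysis.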

[3] = tested on: Plasmodium falciparum; assay: Antimalarial activity against tightly synchronized Plasmodium falciparum K1 assessed as parasite stage accumulation index at schizonts stages at 10 uM treated at 30 hrs post-invasion for continuous duration of 36 hrs by automated image mining based cytological profiling assay; assay type: functional; how it was run: as §2
[4] = tested on: Plasmodium falciparum; assay: Antimalarial activity against tightly synchronized Plasmodium falciparum W2 assessed as parasite stage accumulation index at trophozoites stages at 10 uM treated at 6 hrs post-invasion for continuous duration of 36 hrs by automated image mining based cytological profiling assay; assay type: functional
[5] = tested on: Plasmodium falciparum; assay: Antimalarial activity against tightly synchronized Plasmodium falciparum HB3 assessed as parasite stage accumulation index at schizonts stages at 10 uM treated at 6 hrs post-invasion for continuous duration of 36 hrs by automated image mining based cytological profiling assay; assay type: functional; how it was run: as §2
[6] = tested on: Plasmodium falciparum; assay: Antimalarial activity against tightly synchronized Plasmodium falciparum K1 assessed as parasite stage accumulation index at late ring stages at 10 uM treated at 18 hrs post-invasion for continuous duration of 36 hrs by automated image mining based cytological profiling assay; assay type: functional; how it was run: as §2
[7] = tested on: Plasmodium falciparum; assay: Antimalarial activity against Plasmodium falciparum HB3 by automated image mining based cytological profiling assay; assay type: functional; how it was run: as §1
[8] = tested on: Plasmodium falciparum; assay: Antimalarial activity against Plasmodium falciparum W2 by automated image mining based cytological profiling assay; assay type: functional, organism-based; how it was run: as §1
[9] = tested on: Plasmodium falciparum; assay: Antimalarial activity against tightly synchronized Plasmodium falciparum W2 assessed as parasite stage accumulation index at late ring stages at 10 uM treated at 6 hrs post-invasion for continuous duration of 36 hrs by automated image mining based cytological profiling assay; assay type: functional
[10] = tested on: Plasmodium falciparum; assay: Antimalarial activity against tightly synchronized Plasmodium falciparum W2 assessed as parasite stage accumulation index at late ring stages at 10 uM treated at 18 hrs post-invasion for continuous duration of 36 hrs by automated image mining based cytological profiling assay; assay type: functional; how it was run: as §2
[11] = tested on: Plasmodium falciparum; assay: Antimalarial activity against tightly synchronized Plasmodium falciparum W2 assessed as parasite stage accumulation index at trophozoites stages at 10 uM treated at 30 hrs post-invasion for continuous duration of 36 hrs by automated image mining based cytological profiling assay; assay type: functional; how it was run: as §2
[12] = tested on: Plasmodium falciparum; assay: Antimalarial activity against tightly synchronized Plasmodium falciparum W2 assessed as parasite stage accumulation index at schizonts stages at 10 uM treated at 18 hrs post-invasion for continuous duration of 36 hrs by automated image mining based cytological profiling assay; assay type: functional
[13] = tested on: Plasmodium falciparum; assay: Antimalarial activity against tightly synchronized Plasmodium falciparum HB3 assessed as parasite stage accumulation index at schizonts stages at 10 uM treated at 18 hrs post-invasion for continuous duration of 36 hrs by automated image mining based cytological profiling assay; assay type: functional; how it was run: as §2
[14] = tested on: Plasmodium falciparum; assay: Antimalarial activity against tightly synchronized Plasmodium falciparum K1 assessed as parasite stage accumulation index at schizonts stages at 10 uM treated at 6 hrs post-invasion for continuous duration of 36 hrs by automated image mining based cytological profiling assay; assay type: functional; how it was run: as §2
[15] = tested on: Plasmodium falciparum; assay: Antimalarial activity against tightly synchronized Plasmodium falciparum HB3 assessed as parasite stage accumulation index at trophozoites stages at 10 uM treated at 18 hrs post-invasion for continuous duration of 36 hrs by automated image mining based cytological profiling assay; assay type: functional; how it was run: as §2
[16] = tested on: Plasmodium falciparum; assay: Antimalarial activity against tightly synchronized Plasmodium falciparum K1 assessed as parasite stage accumulation index at schizonts stages at 10 uM treated at 18 hrs post-invasion for continuous duration of 36 hrs by automated image mining based cytological profiling assay; assay type: functional; how it was run: as §2
[17] = tested on: Plasmodium falciparum; assay: Antimalarial activity against tightly synchronized Plasmodium falciparum HB3 assessed as parasite stage accumulation index at trophozoites stages at 10 uM treated at 6 hrs post-invasion for continuous duration of 36 hrs by automated image mining based cytological profiling assay; assay type: functional; how it was run: as §2
[18] = tested on: Plasmodium falciparum; assay: Antimalarial activity against tightly synchronized Plasmodium falciparum HB3 assessed as parasite stage accumulation index at late ring stages at 10 uM treated at 6 hrs post-invasion for continuous duration of 36 hrs by automated image mining based cytological profiling assay; assay type: functional; how it was run: as §2
[19] = tested on: Plasmodium falciparum; assay: Antimalarial activity against tightly synchronized Plasmodium falciparum K1 assessed as parasite stage accumulation index at trophozoites stages at 10 uM treated at 30 hrs post-invasion for continuous duration of 36 hrs by automated image mining based cytological profiling assay; assay type: functional; how it was run: as §2
[20] = tested on: Plasmodium falciparum; assay: Antimalarial activity against tightly synchronized Plasmodium falciparum K1 assessed as parasite stage accumulation index at early ring stages at 10 uM treated at 6 hrs post-invasion for continuous duration of 36 hrs by automated image mining based cytological profiling assay; assay type: functional; how it was run: as §2
[21] = tested on: Plasmodium falciparum; assay: Antimalarial activity against tightly synchronized Plasmodium falciparum HB3 assessed as parasite stage accumulation index at late ring stages at 10 uM treated at 18 hrs post-invasion for continuous duration of 36 hrs by automated image mining based cytological profiling assay; assay type: functional; how it was run: as §2
[22] = tested on: Plasmodium falciparum; assay: Antimalarial activity against tightly synchronized Plasmodium falciparum W2 assessed as parasite stage accumulation index at schizonts stages at 10 uM treated at 6 hrs post-invasion for continuous duration of 36 hrs by automated image mining based cytological profiling assay; assay type: functional; how it was run: as §2
[23] = tested on: Plasmodium falciparum; assay: Antimalarial activity against tightly synchronized Plasmodium falciparum W2 assessed as parasite stage accumulation index at early ring stages at 10 uM treated at 6 hrs post-invasion for continuous duration of 36 hrs by automated image mining based cytological profiling assay; assay type: functional; how it was run: as §2
[24] = tested on: Plasmodium falciparum; assay: Antimalarial activity against tightly synchronized Plasmodium falciparum HB3 assessed as parasite stage accumulation index at early ring stages at 10 uM treated at 6 hrs post-invasion for continuous duration of 36 hrs by automated image mining based cytological profiling assay; assay type: functional
[25] = tested on: Plasmodium falciparum; assay: Antimalarial activity against tightly synchronized Plasmodium falciparum K1 assessed as parasite stage accumulation index at late ring stages at 10 uM treated at 6 hrs post-invasion for continuous duration of 36 hrs by automated image mining based cytological profiling assay; assay type: functional
[26] = tested on: Plasmodium falciparum; assay: Antimalarial activity against tightly synchronized Plasmodium falciparum HB3 assessed as parasite stage accumulation index at schizonts stages at 10 uM treated at 30 hrs post-invasion for continuous duration of 36 hrs by automated image mining based cytological profiling assay; assay type: functional
[27] = tested on: Plasmodium falciparum; assay: Antimalarial activity against tightly synchronized Plasmodium falciparum W2 assessed as parasite stage accumulation index at trophozoites stages at 10 uM treated at 18 hrs post-invasion for continuous duration of 36 hrs by automated image mining based cytological profiling assay; assay type: functional
[28] = tested on: Plasmodium falciparum; assay: Antimalarial activity against Plasmodium falciparum K1 assessed as increase in schizonts parasite stage accumulation index at 10 uM treated at 42 hrs post-invasion for 24 hrs by automated image mining based cytological profiling assay; assay type: functional, organism-based
How it was run: (§3)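 Tightly synchronized cultures exposed from the 42 hpi mid-schizont point for 24 h to 10 µM final. Host cells stained with wheat germ agglutinin-AlexaFluor 488, parasite nuclei with DAPI and live-parasite mitochondria with Mitotracker Red CMXRos. Infected and viable parasitaemia and stage proportions quantified by automated image mining. Stage accumulation indices and parasitaemia reduction index derived.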

[29] = tested on: Plasmodium falciparum; assay: Antimalarial activity against Plasmodium falciparum W2 assessed as increase in schizonts parasite stage accumulation index at 10 uM treated at 42 hrs post-invasion for 24 hrs by automated image mining based cytological profiling assay; assay type: functional, organism-based; how it was run: as §3
[30] = tested on: Plasmodium falciparum; assay: Antimalarial activity against tightly synchronized Plasmodium falciparum W2 assessed as parasite stage accumulation index at schizonts stages at 10 uM treated at 30 hrs post-invasion for continuous duration of 36 hrs by automated image mining based cytological profiling assay; assay type: functional
[31] = tested on: Plasmodium falciparum; assay: Antimalarial activity against Plasmodium falciparum W2 assessed as reduction in parasite stage accumulation index at 10 uM treated at 42 hrs post-invasion for 24 hrs by automated image mining based cytological profiling assay; assay type: functional, organism-based; how it was run: as §3
[32] = tested on: Plasmodium falciparum; assay: Antimalarial activity against Plasmodium falciparum K1 assessed as reduction in parasite stage accumulation index at 10 uM treated at 42 hrs post-invasion for 24 hrs by automated image mining based cytological profiling assay; assay type: functional, organism-based; how it was run: as §3
[33] = tested on: Plasmodium falciparum; assay: Antimalarial activity against Plasmodium falciparum HB3 assessed as increase in schizonts parasite stage accumulation index at 10 uM treated at 42 hrs post-invasion for 24 hrs by automated image mining based cytological profiling assay; assay type: functional; how it was run: as §3
[34] = tested on: Plasmodium falciparum; assay: Antimalarial activity against Plasmodium falciparum HB3 assessed as reduction in parasite stage accumulation index at 10 uM treated at 42 hrs post-invasion for 24 hrs by automated image mining based cytological profiling assay; assay type: functional; how it was run: as §3
[35] = tested on: Plasmodium falciparum; assay: Antimalarial activity against tightly synchronized Plasmodium falciparum K1 assessed as parasite stage accumulation index at trophozoites stages at 10 uM treated at 6 hrs post-invasion for continuous duration of 36 hrs by automated image mining based cytological profiling assay; assay type: functional

COc1ccc(CO[C@@H]([C@H](O)COC(c2ccccc2)(c2ccccc2)c2ccccc2)[C@H](OCc2ccc(OC)cc2)c2cnc(N(C)C)nc2)cc1
EC50 [1]: 200 nM

COc1ccc(CO[C@@H]([C@H](OCc2ccc(OC)cc2)c2cnc(N(C)C)nc2)[C@@H](COC(c2ccccc2)(c2ccccc2)c2ccccc2)OS(C)(=O)=O)cc1
EC50 [1]: 198 nM

COc1ccc(CO[C@H]([C@H](COS(C)(=O)=O)N=[N+]=[N-])[C@H](OCc2ccc(OC)cc2)c2cnc(N(C)C)nc2)cc1
EC50 [1]: 11700 nM

COc1ccc(CO[C@H]([C@H](COCc2ccccc2)N=[N+]=[N-])[C@H](OCc2ccc(OC)cc2)c2cnc(N(C)C)nc2)cc1
EC50 [1]: 1200 nM

CCN(CC)CCCC(C)Nc1ccnc2cc(Cl)ccc12 (centres undefined) [CHLOROQUINE]
Activity [2]: 1.22
Activity [3]: 0.56
Activity [4]: 0.65
Activity [5]: 0.2
Activity [6]: 1.38
EC50 [7]: 33 nM
EC50 [8]: 221 nM
Activity [9]: 1.51
Activity [10]: 1.82
Activity [11]: 1.26
Activity [12]: 1.64
Activity [13]: 0.82
Activity [14]: 0.25
EC50 [1]: 208 nM
Activity [15]: 1.85
Activity [16]: 0.37
Activity [17]: 0.52
Activity [18]: 3.05
Activity [19]: 0.75
Activity [20]: 1.72
Activity [21]: 2.17
Activity [22]: 0.53
Activity [23]: 1.78
Activity [24]: 1.82
Activity [25]: 1.62
Activity [26]: 1.83

C[C@@H]1CC[C@H]2[C@@H](C)C(=O)O[C@@H]3O[C@@]4(C)CC[C@@H]1[C@]32OO4 [ARTEMISININ]
Activity [27]: 1.06
Activity [2]: 0.7
inhibition [28]: Active
Activity [3]: 0.31
Activity [4]: 0.81
Activity [5]: 0.11
Activity [6]: 2.52
EC50 [7]: 18 nM
EC50 [8]: 11 nM
inhibition [29]: Active
Activity [10]: 2.01
Activity [11]: 1.51
Activity [13]: 0.47
Activity [30]: 1.05
inhibition [31]: Active
Activity [14]: 0.17
EC50 [1]: 3 nM
inhibition [32]: Active
Activity [15]: 1.06
inhibition [33]: Active
inhibition [34]: Active
Activity [35]: 0.51
Activity [16]: 0.26
Activity [17]: 0.37
Activity [18]: 3.53
Activity [19]: 1.09
Activity [20]: 1.96
Activity [21]: 4.4
Activity [22]: 0.47
Activity [23]: 2.06

COc1ccc(CO[C@H]([C@H](O)COC(c2ccccc2)(c2ccccc2)c2ccccc2)[C@H](OCc2ccc(OC)cc2)c2cnc(N(C)C)nc2)cc1
EC50 [1]: 559 nM

COc1ccc(CO[C@@H]([C@H](CO)N=[N+]=[N-])[C@H](OCc2ccc(OC)cc2)c2cnc(N(C)C)nc2)cc1
EC50 [1]: 5450 nM

COc1ccc(O[C@@H]([C@H](Oc2ccc(OC)cc2)c2cnn(C)c2)[C@@H](COC(c2ccccc2)(c2ccccc2)c2ccccc2)OS(C)(=O)=O)cc1
EC50 [1]: 237 nM

COc1ccc(CO[C@H]([C@H](OCc2ccc(OC)cc2)c2cnn(C)c2)[C@@H](COC(c2ccccc2)(c2ccccc2)c2ccccc2)OS(C)(=O)=O)cc1
EC50 [1]: 158 nM

COc1ccc(CO[C@H]([C@H](OCc2ccc(OC)cc2)c2cnc(N(C)C)nc2)[C@@H](CO)OS(C)(=O)=O)cc1
EC50 [1]: 5030 nM

COc1ccc(CO[C@@H]([C@H](COS(C)(=O)=O)N=[N+]=[N-])[C@H](OCc2ccc(OC)cc2)c2cnc(N(C)C)nc2)cc1
EC50 [1]: 6660 nM

COc1ccc(CO[C@@H]([C@H](COCc2ccccc2)N=[N+]=[N-])[C@H](OCc2ccc(OC)cc2)c2cnc(N(C)C)nc2)cc1
EC50 [1]: 1420 nM

COc1ccc(CO[C@H]([C@H](O)COC(c2ccccc2)(c2ccccc2)c2ccccc2)[C@H](OCc2ccc(OC)cc2)c2cnn(C)c2)cc1
EC50 [1]: 478 nM

COc1ccc(CO[C@H]([C@H](COC(c2ccccc2)(c2ccccc2)c2ccccc2)N=[N+]=[N-])[C@H](OCc2ccc(OC)cc2)c2cnc(N(C)C)nc2)cc1
EC50 [1]: 167 nM
